From ChEMBL document CHEMBL1154366, “1,2-Diamines as inhibitors of co-activator associated arginine methyltransferase 1 (CARM1)” (Bioorg Med Chem Lett, 2009) come the findings set out here.

The IC50 is the concentration needed to halve the response being measured. Broadly, the clearance is a measure of how efficiently the substance is removed, as volume per time. By half-life is commonly meant the time needed for the level to fall by half in the phase considered. The low end stands for rapid decline, the high end for slow decline. Usually bioavailability stands for the share of a dose that reaches the circulation, judged against a reference dose that is usually intravenous. A lower bioavailability goes with little systemic uptake. As usually defined, the Vdss is the apparent volume that relates the amount in the body to the concentration in plasma or blood. A low value points to confinement near the circulation.

Data set [1] deals with T1, Histone-arginine methyltransferase CARM1 (Mus musculus, UniProt Q9WVG6).
T1 sequence (Q9WVG6 whole entry): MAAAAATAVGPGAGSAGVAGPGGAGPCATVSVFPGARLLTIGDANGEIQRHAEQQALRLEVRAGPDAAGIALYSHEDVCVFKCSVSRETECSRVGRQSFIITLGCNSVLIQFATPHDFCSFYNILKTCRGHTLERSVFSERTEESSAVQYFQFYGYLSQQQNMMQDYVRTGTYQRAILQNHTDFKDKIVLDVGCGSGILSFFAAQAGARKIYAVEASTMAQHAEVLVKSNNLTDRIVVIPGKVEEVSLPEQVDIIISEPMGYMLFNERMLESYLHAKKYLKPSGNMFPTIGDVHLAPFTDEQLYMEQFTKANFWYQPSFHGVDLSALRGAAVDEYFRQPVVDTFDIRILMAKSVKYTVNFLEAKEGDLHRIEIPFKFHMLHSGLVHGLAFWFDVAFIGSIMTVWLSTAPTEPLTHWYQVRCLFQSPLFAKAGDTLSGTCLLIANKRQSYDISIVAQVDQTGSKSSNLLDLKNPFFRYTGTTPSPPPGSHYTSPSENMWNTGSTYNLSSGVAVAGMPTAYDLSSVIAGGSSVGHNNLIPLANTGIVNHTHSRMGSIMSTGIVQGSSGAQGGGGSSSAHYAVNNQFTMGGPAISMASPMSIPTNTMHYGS
As to the kind of experiment: Inhibition of N-terminal His-tagged mouse recombinant CARM1 expressed in Sf9 cells by microbeta counting. In outline:
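Recombinant CARM1 with histone H3 substrate, in Tris-HCl pH 9. Enzyme pre-incubated with compound for 10 min at RT. [3H]SAM (20% labelled, 0.033 mCi/ml) and H3 were added, then 15 min at 30 °C. Quenched with SAH and spotted on P30 filtermat. Washed twice with 10% TCA and once with 95% ethanol, then wax scintillant counting. Values are means of at least two experiments.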

Data set [2] is described as follows: (§1) Clearance in iv dosed rat. The data set is classed as ADME, organism-based. The conditions noted are these: in vivo.
The nature of data set [3]: (§2) Volume of distribution at steady state in iv dosed rat. The data set is classed as ADME, organism-based. Conditions: in vivo, read-out: Vdss.
A short description of data set [4]: (§3) Half life in iv dosed rat. Conditions: in vivo. The data set is classed as ADME, organism-based.
A short description of data set [5]: Bioavailability in rat. The data set is classed as ADME, organism-based. The conditions noted are these: in vivo.
For data set [6], the target named is Protein arginine N-methyltransferase 1 (Homo sapiens, UniProt Q99873). The data set can be described thus: Inhibition of N-terminal GST-tagged human recombinant PRMT1 expressed in Escherichia coli by microbeta counting. The essentials: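 GST-tagged human PRMT1 made in E. coli, with recombinant histone H4 as substrate, in Tris-HCl pH 9. Enzyme pre-incubated with compound for 10 min at RT. [3H]SAM (20% labelled, 0.033 mCi/ml) and H4 were added, then 15 min at 30 °C. Stopped with SAH and spotted onto P30 filtermat. Washed with 10% TCA and 95% ethanol, then scintillation-counted.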

In data set [7] the target is T2, Histone-lysine N-methyltransferase SETD7 (Homo sapiens, UniProt Q8WTS6).
T2 sequence (Q8WTS6 whole entry): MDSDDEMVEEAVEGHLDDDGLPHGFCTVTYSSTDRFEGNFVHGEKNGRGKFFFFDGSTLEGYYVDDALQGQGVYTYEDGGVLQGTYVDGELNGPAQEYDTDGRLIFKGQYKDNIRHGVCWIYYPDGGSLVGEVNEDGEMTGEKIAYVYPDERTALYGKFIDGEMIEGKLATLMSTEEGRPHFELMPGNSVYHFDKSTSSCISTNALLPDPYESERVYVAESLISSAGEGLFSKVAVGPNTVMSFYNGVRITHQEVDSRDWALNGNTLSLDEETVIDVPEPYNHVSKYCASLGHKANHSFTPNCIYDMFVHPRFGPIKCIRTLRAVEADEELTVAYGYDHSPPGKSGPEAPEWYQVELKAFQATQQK
The data set can be described thus: Inhibition of N-terminal His-tagged human recombinant SET7/9 expressed in Escherichia coli by microbeta counting. The essentials: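 His-tagged human SET9 made in E. coli, with histone H3 substrate, in Tris-HCl pH 9. Compound and enzyme pre-incubated for 10 min at RT. [3H]SAM (20% labelled, 0.011 mCi/ml) and H3 were added, then 45 min at 37 °C. Reaction stopped and transferred to a flashplate. Washed twice with 10% TCA, dried and counted.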

Data set [8] relates to Rattus norvegicus. The description is as §1. The class given is ADME, organism-based. The conditions noted are these: in vivo.
Data set [9] concerns Rattus norvegicus. Described as §2. The data set is classed as ADME, organism-based. Conditions: in vivo.
For data set [10], the system named is Rattus norvegicus. Described as §3. The data set is classed as ADME, organism-based. The conditions noted are these: in vivo.

Sequence of Protein arginine N-methyltransferase 1 (Q99873 whole entry): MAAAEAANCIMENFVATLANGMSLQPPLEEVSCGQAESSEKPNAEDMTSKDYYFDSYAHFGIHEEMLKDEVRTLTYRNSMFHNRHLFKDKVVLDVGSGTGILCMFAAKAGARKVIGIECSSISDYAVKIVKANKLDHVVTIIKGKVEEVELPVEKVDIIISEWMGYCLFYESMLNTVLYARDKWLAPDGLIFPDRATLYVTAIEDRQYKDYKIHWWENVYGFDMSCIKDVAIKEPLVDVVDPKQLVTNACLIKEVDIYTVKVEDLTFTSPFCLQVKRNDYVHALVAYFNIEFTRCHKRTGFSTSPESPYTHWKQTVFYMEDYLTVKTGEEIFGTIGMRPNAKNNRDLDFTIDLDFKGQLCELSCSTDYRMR

For `CNCCNCc1cccc(-n2nc(C(F)(F)F)cc2C(=O)NCc2nc3ccccc3[nH]2)c1`, the half-maximal inhibitory concentration (IC50) in data set [1] came to 4.3 µM.

In the case of `COc1ccccc1CNC(=O)c1cc(C(F)(F)F)nn1-c1cccc(-c2noc([C@H](C)N)n2)c1`, the IC50 in data set [1] is over 20 µM.

With `CNCCNCc1cc(-n2nc(C(F)(F)F)cc2C(=O)NCc2ccccc2OC)ccc1C`, the 50% inhibitory concentration (IC50) in data set [1] was 7.94 µM.

On to `CNCCNCc1cccc(-n2nc(C(F)(F)F)cc2C(=O)NCc2ccccc2OC(F)(F)F)c1`, for which the IC50 in [1] was 6.5 µM.

In the case of `CNCCNCc1cccc(-n2nc(C(F)(F)F)cc2C(=O)NCCc2c[nH]c3ccccc23)c1`, the IC50 in data set [1] is 1.8 µM.

For the compound `CNCCNCc1cccc(-n2nc(C(F)(F)F)cc2C(=O)NCc2c(OC)ccc3ccccc23)c1`, in data set [1], the IC50 turned out to be 3.35 µM.

As for `CNCCNCc1cccc(-n2nc(C(F)(F)F)cc2C(=O)NCc2ccccc2C)c1`, the IC50 in data set [1] was 13.1 µM.

As for `CCOc1ccccc1CNC(=O)c1cc(C(F)(F)F)nn1-c1cccc(CNCCNC)c1`, in data set [1], the IC50 turned out to be 0.9 µM. This compound gave a clearance in data set [2] of 20 mL/min/kg. Moreover, in data set [3], the Vd was found to be 0.1 L/kg. Besides, the half-life in [4] is 0.5 h. The bioavailability in [5] stood at 2%.

As for `CNCCNCc1cc(-n2nc(C(F)(F)F)cc2C(=O)NCc2ccccc2OC)cc(C(F)(F)F)c1`, the IC50 in [1] is over 20 µM.

Consider `CNCCNCc1cccc(-n2nc(C(F)(F)F)cc2C(=O)NCc2cc(F)ccc2OC)c1`, for which the IC50 in data set [1] was 0.71 µM.

As to `CNCCNCc1cc(-n2nc(C(F)(F)F)cc2C(=O)NCc2ccccc2OC)ccc1F`, in [1], the IC50 stood at 5.6 µM.

For the compound `COc1ccccc1CNC(=O)c1cc(C(F)(F)F)nn1-c1cccc(CNC(=S)[C@H](C)N)c1`, the IC50 in data set [1] came out at 4.5 µM.

Turning to `COc1ccccc1CNC(=O)c1cc(C(F)(F)F)nn1-c1cccc(CNC2CCNC2)c1` (stereo unspecified), the IC50 in data set [1] was over 20 µM.

Turning to `COc1ccccc1CNC(=O)c1cc(C(F)(F)F)nn1-c1cccc(CNCCN(C)C)c1`, the IC50 in [1] worked out at 7.9 µM.

With `CNCCNCc1cccc(-n2nc(C(F)(F)F)cc2C(=O)NCc2ccccc2OC)c1`, the IC50 in data set [1] was 0.2 µM; in [6], over 100 µM; in data set [7], over 100 µM. Besides, the clearance in [2] is 20 mL/min/kg. Also, the Vd in data set [3] worked out at 1.4 L/kg. Further, the half-life in data set [4] was 2.1 h. For the same compound, in [5], the bioavailability worked out at 4%.

For the compound `COc1ccccc1CNC(=O)c1cc(C(F)(F)F)nn1-c1cccc(CCNC(=O)[C@H](C)N)c1`, the IC50 in [1] was over 20 µM.

With `CNCCNCc1cccc(-n2nc(C(F)(F)F)cc2C(=O)NCc2ccccc2)c1`, the IC50 in data set [1] was over 10 µM.

Regarding `COc1ccccc1CNC(=O)c1cc(C(F)(F)F)nn1-c1cccc(CNCCN)c1`, the IC50 in [1] was 1 µM.

`CCNCCNCc1cccc(-n2nc(C(F)(F)F)cc2C(=O)NCc2ccccc2OC)c1`: the IC50 in data set [1] was 7.7 µM.

Regarding `CNCCNCc1cccc(-n2nc(C(F)(F)F)cc2C(=O)NCc2cccc3c2OCCO3)c1`, the IC50 in [1] is 0.71 µM.

Regarding `COc1ccccc1CNC(=O)c1cc(C(F)(F)F)nn1-c1cccc(-c2n[nH]c([C@H](C)N)n2)c1`, the IC50 in data set [1] was over 20 µM.

With `CCc1ccccc1CNC(=O)c1cc(C(F)(F)F)nn1-c1cccc(CNCCNC)c1`, the IC50 in [1] came to 1.61 µM.

Consider `COc1ccccc1CNC(=O)c1cc(C(F)(F)F)nn1-c1cccc(CNC(=O)[C@H](C)O)c1`, for which the IC50 in [1] was over 20 µM.

Take `COc1ccccc1CNC(=O)c1cc(C(F)(F)F)nn1-c1cccc(CNC(=O)[C@H](C)N)c1`: the CL in the data set with Rattus norvegicus [8] was 1430 mL/min/kg. In addition, in the data set with Rattus norvegicus [9], the Vdss worked out at 33.6 L/kg. Moreover, the t1/2 with Rattus norvegicus [10] came out at 4.2 min.

As for `CNCCNCc1cccc(-n2nc(C(F)(F)F)cc2C(=O)NCC2CCCCC2)c1`, the IC50 in data set [1] was determined as 3.6 µM.

As to `CNCCNCc1cccc(-n2nc(C(F)(F)F)cc2C(=O)NCc2ccccc2N)c1`, the IC50 in [1] was over 10 µM.

For `CNCCNC(=O)c1cccc(-n2nc(C(F)(F)F)cc2C(=O)NCc2ccccc2OC)c1`, the IC50 in data set [1] was over 20 µM.

Turning to `CNCCNCc1cccc(-n2nc(C(F)(F)F)cc2C(=O)NCc2nc3ccccc3n2C)c1`, the IC50 in [1] is 4.7 µM.

Turning to `CNCCNCc1cccc(-n2nc(C(F)(F)F)cc2-c2nnc(-c3ccccc3OC)o2)c1`, the clearance in [2] was 36.7 mL/min/kg. In addition, the Vd in data set [3] was 0.6 L/kg. In addition, the half-life in [4] is 1.8 h. Further, the bioavailability in data set [5] was determined as 3%.

For `CNCCNCc1cccc(-n2nc(C(F)(F)F)cc2C(=O)NCc2cccc3ccccc23)c1`, in data set [1], the IC50 was determined as 0.32 µM. Also, the clearance in data set [2] was 38.3 mL/min/kg. In addition, in [3], the Vd was determined as 0.2 L/kg. The half-life in [4] is 1.4 h. The same compound showed a bioavailability in [5] of 3%.

As to `CNCCNCc1ccc2c(c1)n1nc(C(F)(F)F)cc1c(=O)n2Cc1ccccc1OC`, in data set [1], the IC50 was over 10 µM.

On to `CNCCNC(C)c1cccc(-n2nc(C(F)(F)F)cc2C(=O)NCc2ccccc2OC)c1` (stereo unspecified), for which the IC50 in data set [1] came to 21 µM.
